From ChEMBL document CHEMBL1932946, “Design, synthesis and anticonvulsant evaluation of novel N-(4-substituted phenyl)-2-[4-(substituted) benzylidene]-hydrazinecarbothio amides” (Eur J Med Chem, 2012) come the findings set out here.

The structures appear in SMILES notation. The source made the active and inactive calls. Where only a bound is given, the exact number is not on record here.

Usually logP stands for a log measure of how a compound divides between an organic and an aqueous phase. Lower therefore signals a more hydrophilic compound. For orientation: TD50 means the dose at which the toxic effect under study appears in half of the subjects. Broadly, the ED50 is the dose at which the effect has come halfway, by size or by number of responders.

Data set [1] deals with Mus musculus. The data set can be described thus: Anticonvulsant activity in albino CF-1 mouse assessed as protection against 6 Hz psychomotor seizure at 100 mg/kg, ip after 0.5 hrs by minimal clonic seizure test. The class given is functional. In outline: (§1)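 Male CF-1 albino mice (18–25 g) given compound i.p., suspended in 0.5% methyl cellulose, 100 mg/kg in screen. Four mice per time point challenged at 0.25, 0.5, 1.0, 2.0 and 4.0 h via corneal electrodes (32 mA, 3 s, 6 Hz). Protection = absence of psychomotor seizure (minimal clonic phase, automatistic behaviours). Scored as animals protected/tested.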

Data set [2] deals with Mus musculus. The experiment in a line: Anticonvulsant activity in albino CF-1 mouse assessed as protection against 6 Hz psychomotor seizure at 100 mg/kg, ip after 2 hrs by minimal clonic seizure test. Type of data set: functional. Summed up:
as §1

Data set [3] deals with Mus musculus. The data set can be described thus: Neurotoxicity in albino CF-1 mouse assessed as minimum motor impairment at 300 mg/kg, ip after 4 hrs by rotarod test. The settings on record: in vivo. Also on record: dose 300 mg/kg, route intraperitoneal. The class given is toxicity, organism-based. In outline:
(§2)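 Minimal motor impairment assessed in male CF-1 albino mice (18–25 g) at 0.5 and 4 h after i.p. doses of 30, 100 and 300 mg/kg, given in 0.5% methyl cellulose. Minimum dose toxic in half or more of mice recorded.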

For data set [4], the system named is Mus musculus. The data set can be described thus: Anticonvulsant activity in albino CF-1 mouse assessed as protection against 6 Hz psychomotor seizure at 100 mg/kg, ip after 1 hr by minimal clonic seizure test. The class given is functional. In outline:
as §1

Data set [5] can be described thus: Neuroprotective activity in hippocampal slice assessed as protection against kainic acid-induced cell death using propidium iodide staining. The settings on record: Hippocampus. Type of data set: functional, tissue-based. Summed up:
(§3)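 Qualitative primary screen on organotypic hippocampal slice cultures. Cell death induced by NMDA or kainic acid, with or without test compound. Propidium iodide present in all wells; PI fluorescence intensity taken as proportional to cell death.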

The nature of data set [6]: Neuroprotective activity in hippocampal slice assessed as protection against NMDA-induced cell death using propidium iodide staining. The class given is functional, tissue-based. The settings on record: Hippocampus. In outline: as §3
Data set [7] relates to Mus musculus. The data set can be described thus: Anticonvulsant activity in albino CF-1 mouse assessed as protection against 6 Hz psychomotor seizure at 100 mg/kg, ip after 0.25 hrs by minimal clonic seizure test. The class given is functional. Summed up: as §1
Data set [8] in a line: Octanol-phosphate buffer partition coefficient, log P of the compound at 5 mg after 24 hrs by UV spectroscopic analysis. Type of data set: physicochemical. Summed up:
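5 mg compound added to 10 mL octanol plus 10 mL phosphate buffer in a stoppered tube. Mixture shaken mechanically 24 h at room temperature, then left 6 h in a separating funnel to equilibrate.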

Data set [9] concerns Mus musculus. The experiment in a line: Neurotoxicity in albino CF-1 mouse assessed as minimum motor impairment at 300 mg/kg, ip after 0.5 hrs by rotarod test. Type of data set: toxicity, organism-based. Also on record: dose 300 mg/kg, route intraperitoneal. The settings on record: in vivo. Summed up: as §2
In general terms: In the rotarod test animals must keep their balance on a rotating rod.

The test system of data set [10] is Mus musculus. The data set can be described thus: Anticonvulsant activity in albino CF-1 mouse assessed as protection against 6 Hz psychomotor seizure at 100 mg/kg, ip after 4 hrs by minimal clonic seizure test. The class given is functional, organism-based. Also on record: dose 100 mg/kg. In outline:
as §1

In data set [11] the test system is Mus musculus. The experiment in a line: Anticonvulsant activity in albino CF-1 mouse assessed as protection against subcutaneous metrazol-induced seizure at 300 mg/kg, ip after 4 hrs. The class given is functional, organism-based. More on the design: dose 300 mg/kg. Summed up: (§4)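 Mice (male CF-1 albino, 18–25 g) pretreated i.p. with 30, 100 or 300 mg/kg in 0.5% methyl cellulose. Metrazol, at a dose convulsing 97% of animals, injected subcutaneously into the loose skin fold at the midline of the neck. Animals isolated and watched for 30 min for absence of seizure. Minimum dose active in half or more of mice recorded.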

In data set [12] the test system is Mus musculus. The experiment in a line: Anticonvulsant activity in albino CF-1 mouse assessed as protection against maximal electroshock-induced seizures at 300 mg/kg, ip after 0.5 hrs. The class given is functional, organism-based. Also on record: dose 300 mg/kg. In outline: (§5)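 Male CF-1 albino mice (18–25 g) dosed i.p. at 30, 100 and 300 mg/kg as suspension in 0.5% methyl cellulose. 60 Hz alternating current, 50 mA, delivered 0.2 s via corneal electrodes primed with 0.5% tetracaine HCl electrolyte. Protection = abolition of hind limb tonic extensor component. Value reported is the minimum dose active in half or more of mice.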
(In the maximal electroshock model the usual endpoint is tonic extension of the hind limbs.)

In data set [13] the test system is Mus musculus. The data set can be described thus: Anticonvulsant activity in albino CF-1 mouse assessed as protection against maximal electroshock-induced seizures at 300 mg/kg, ip after 4 hrs. The class given is functional, organism-based. More on the design: dose 300 mg/kg. In outline:
as §5

Data set [14] deals with Mus musculus. The data set can be described thus: Anticonvulsant activity in albino CF-1 mouse assessed as protection against maximal electroshock-induced seizures at 300 mg/kg, ip after 2 hrs. Type of data set: functional, organism-based. More on the design: dose 300 mg/kg. In outline:
as §5

In data set [15] the test system is Mus musculus. The data set can be described thus: Anticonvulsant activity in ip dosed albino CF-1 mouse assessed as protection against subcutaneous metrazol-induced seizures after 0.5 hrs. The class given is functional. The settings on record: albino CF-1, 0.5 h, read-out: MED. In outline:
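Male CF-1 mice (18–25 g) were given compound i.p. at 30, 100 or 300 mg/kg, suspended in 0.5% methyl cellulose. Metrazol was injected subcutaneously into a loose skin fold at the neck midline, at the dose that induces convulsions in 97% of animals. Mice were isolated and watched for 30 min for absence of seizure. The value reported is the minimum dose active in half or more of mice.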

Data set [16] has as its system Mus musculus. The data set can be described thus: Anticonvulsant activity in ip dosed albino CF-1 mouse assessed as protection against maximal electroshock-induced seizures after 0.5 hrs. Type of data set: functional. The settings on record: albino CF-1, ip, read-out: MED. In outline:
(§6)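 Male CF-1 mice (18–25 g) received compound suspended in 0.5% methyl cellulose, i.p. at 30, 100 or 300 mg/kg. A 60 Hz alternating current (50 mA, 0.2 s) was delivered through corneal electrodes primed with 0.5% tetracaine HCl. Protection was defined as abolition of the hind limb tonic extensor component. The value reported is the minimum dose active in half or more of mice.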

The test system of data set [17] is Mus musculus. The data set can be described thus: Anticonvulsant activity in ip dosed albino CF-1 mouse assessed as protection against maximal electroshock-induced seizures after 2 hrs. The class given is functional. The settings on record: albino CF-1, ip, read-out: MED. In outline: as §6
Data set [18] has as its system Mus musculus. The experiment in a line: Anticonvulsant activity in ip dosed albino CF-1 mouse assessed as protection against maximal electroshock-induced seizures after 4 hrs. The class given is functional. The settings on record: albino CF-1, ip, read-out: MED. In outline: as §5
Data set [19] concerns Mus musculus. The data set can be described thus: Anticonvulsant activity in albino CF-1 mouse assessed as protection against subcutaneous metrazol-induced seizure at 300 mg/kg, ip after 0.5 hrs. Also on record: dose 300 mg/kg. Type of data set: functional, organism-based. Summed up:
as §4

Data set [20] in a line: Neurotoxicity in ip dosed albino CF-1 mouse assessed as minimum motor impairment after 0.5 hrs by rotarod test. The class given is toxicity, organism-based. The settings on record: in vivo.
In data set [21] the test system is Mus musculus. The experiment in a line: Anticonvulsant activity in ip dosed albino CF-1 mouse assessed as protection against 6 Hz psychomotor seizure after 0.5 hrs by minimal clonic seizure test. The class given is functional. The settings on record: albino CF-1, ip. Summed up:
as §1

Data set [22] is filed under the species Mus musculus. The data set can be described thus: Protective index, ratio of TD50 for albino CF-1 mouse to ED50 for albino CF-1 mouse by 6 Hz psychomotor seizure test. Type of data set: functional.

Consider `S=C(N/N=C/c1ccc(Oc2ccccc2)cc1)Nc1ccc(Br)cc1`, for which, in data set [1], the result was Active. The outcome in data set [2], in data set [4], in [5], in data set [6], in data set [7] and in [10] was inactive. Further, the Activity result in data set [3] and in data set [9] was “Non-toxic” throughout. Moreover, the logP at 24 h in data set [8] amounted to 6.38.
In the case of `CCCC(CCC)C(=O)[O-].[Na+]` [VALPROATE SODIUM], the result in [11], in data set [12], in data set [13] and in data set [14] was inactive. In addition, the Activity entry in data set [3] and in data set [9] was “Non-toxic” in each case. In [15], the minimal effective dose came to 300 mg/kg.
Consider `O=C1NC(=O)C(c2ccccc2)(c2ccccc2)N1` [PHENYTOIN], for which the minimal effective dose in data set [16], in [17] and in data set [18] was 30 mg/kg throughout. The result in data set [11] and in data set [19] was inactive.
`S=C(N/N=C/c1ccc(Oc2ccc(Br)cc2)cc1)Nc1ccc(Br)cc1`: the result in data set [11], in data set [12], in data set [14], in data set [2], in [4] and in [7] was inactive. Besides, the outcome in data set [10] and in data set [19] was inactive. The values for the Activity in data set [1] (route intraperitoneal), in [3] and in [9] were 75%, “Non-toxic” and “Non-toxic”, respectively. The minimal effective dose in data set [18] was 300 mg/kg. In addition, the log partition coefficient (logP) at 24 h in [8] was determined as 6.53.
For `Fc1ccc(NC(=S)N/N=C/c2ccc(Oc3ccc(Cl)cc3)cc2)cc1`, the Activity in data set [1] (route intraperitoneal) is recorded as 100%; in [3] it was “Non-toxic”; in data set [7] (route intraperitoneal) it was 75%; in [9], “Non-toxic”. In addition, the TD50 at 0.5 h in data set [20] was > 500 mg/kg. The result in [2], in [4] and in data set [10] was Active. In addition, the result in data set [5] and in data set [6] was inactive. In addition, in data set [21], the median effective dose (ED50) is > 200 mg/kg. This compound also had a logP at 24 h in data set [8] of 5.78. In [22], the “Ratio TD50/ED50” value is listed as >2.5.
On to `Fc1ccc(Oc2ccc(/C=N/NC(=S)Nc3ccc(Br)cc3)cc2)cc1`, for which the result in data set [1], in [2] and in data set [4] was Active. For the same compound, the Activity entry in [3] and in data set [9] was “Non-toxic” each time. The outcome in data set [7] and in data set [10] was inactive. Also, the lipophilicity (logP) at 24 h in data set [8] turned out to be 5.82.
`Fc1ccc(NC(=S)N/N=C/c2ccc(Oc3ccc4ccccc4c3)cc2)cc1`: the outcome in data set [1], in data set [4] and in data set [7] was inactive. In addition, the outcome in data set [2] and in [10] was Active. In addition, the Activity result in data set [3] and in [9] was “Non-toxic” in each case. In addition, the lipophilicity (logP) at 24 h in [8] worked out at 6.2.
